Key:
[1] = Antiproliferative activity against BALB/c mouse splenocytes assessed as inhibition of [3H]thymidine incorporation into DNA at 1 uM after 24 hrs […] relative to control; format: cell-based, Splenocyte
Summary of the method: (§1)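 Spleens from male BALB/c mice (5–6 weeks) were teased into single cells in RPMI-1640 with 20 mM Hepes (pH 7.35) and checked by trypan blue. After 30 min preincubation, 10^6 cells/ml were held in medium with 15% FCS, with compound dissolved in medium. Incubation was at 37° in air-CO₂ (95:5). [³H]-thymidine (2 μCi/ml) was added after 1 h and the run stopped 24 h later. Read-out is cpm/10^6 cells; % inhibition = [1 − cpm treated/cpm control]×100; Student's t-test.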

[2] = Antiproliferative activity against BALB/c mouse splenocytes assessed as inhibition of [3H]thymidine incorporation into DNA at 10 uM after 24 hrs […] relative to control; format: cell-based, Splenocyte; summary of the method: as §1
[3] = Antiproliferative activity against BALB/c mouse splenocytes assessed as inhibition of [3H]thymidine incorporation into DNA at 100 uM after 24 hrs […] relative to control; format: cell-based, Splenocyte; summary of the method: as §1
[4] = Antiproliferative activity against Syrian hamster hepatoma cells assessed as inhibition of [3H]thymidine incorporation into DNA at 10 uM after 24 hrs […] relative to control; format: functional; conditions: Mesocricetus auratus
Summary of the method: (§2)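 Hepatoma was raised in Syrian hamsters by s.c. Kirkman-Robbins hepatoma pulp. Tumour cells were freed mechanically and with 0.4% collagenase plus 0.2% trypsin (>95% viable). After 30 min preincubation, 0.5×10^6 cells/ml were held in RPMI-1640 with 15% FCS and compound in medium at 37°, air-CO₂ (95:5). [³H]-thymidine (2 μCi/ml) was added at 1 h and incubation ended 24 h later. Read-out is cpm/10^6 cells; % inhibition vs control; Student's t-test.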

[5] = Antiproliferative activity against Syrian hamster hepatoma cells assessed as inhibition of [3H]thymidine incorporation into DNA at 100 uM after 24 hrs […] relative to control; format: functional; conditions: Mesocricetus auratus; summary of the method: as §2

SMILES: CC(C)CC(=O)O[C@@H]1OC=C(CO[C@@H]2O[C@H](CO)[C@@H](O)[C@H](O)[C@H]2O)[C@@H]2CC=C(CO)[C@@H]12
- inhibition at 24 h, 1 µM [1]: 4%
- inhibition at 24 h, 10 µM [2]: 24%
- inhibition at 24 h, 100 µM [3]: 59%
- inhibition at 10 µM [4]: 12%
- inhibition at 100 µM [5]: 69%

SMILES: C=C1[C@H]2[C@H](OC(=O)CC(C)C)OC=C(CO[C@@H]3O[C@H](CO)[C@@H](O)[C@H](O)[C@H]3O)[C@@H]2C[C@@H]1O
- inhibition at 24 h, 1 µM [1]: 9%
- inhibition at 24 h, 10 µM [2]: 16%
- inhibition at 24 h, 100 µM [3]: 45%
- inhibition at 10 µM [4]: 18%
- inhibition at 100 µM [5]: 75%

SMILES: CC(C)CC(=O)O[C@@H]1OC=C(CO)[C@@H]2CC=C(CO)[C@@H]12
- inhibition at 24 h, 1 µM [1]: 15%
- inhibition at 24 h, 10 µM [2]: 25%
- inhibition at 24 h, 100 µM [3]: 60%

From ChEMBL document CHEMBL1158998, “Studies on iridoids of tissue cultures of Penstemon serrulatus: isolation and their antiproliferative properties” (J Nat Prod, 1992)
